# Tests used:
# [1] = Inhibition of cytosolic phospholipase A2alpha by GLU micelle assay
# [2] = Aqueous solubility after 18 hrs at pH 7.4; type: physicochemical
# Procedure, shortened: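 Compound taken as 8 mg/mL DMSO stock; 13 µL added to 1.0 mL pH 7.4 buffer, mixed, left to settle 18 h at room temperature. Mixture filtered (0.2 µm), filtrate concentration read by UV plate reader. Solubility derived against a single-point standard.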
# MC9 [3] = assay: Inhibition of PGF2alpha production in DNP-BSA-stimulated mouse MC9 cells at 5 uM treated 15 mins before DNP-BSA challenge measured after 4 mins; type: functional
# MC9 [4] = assay: Inhibition of LTB4 production in DNP-BSA-stimulated mouse MC9 cells at 5 uM treated 15 mins before DNP-BSA challenge measured after 4 mins; type: functional
# Blood = assay: Inhibition of TXB2 production in calcium ionophore A-23187-stimulated Sprague-Dawley rat whole blood after 10 mins; type: functional, tissue-based
# MC9 [5] = assay: Inhibition of PGF2alpha production in arachidonic acid-stimulated mouse MC9 cells at 5 uM treated 15 mins before arachidonic acid challenge measured after 4 mins; type: functional
# [6] = Lipophilicity, log D at pH 7.4; type: physicochemical; details: buffer
# [7] = Permeability in buffer of pH 7.4 by PAMPA; type: ADME; details: read-out: permeability
# Procedure, shortened: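 PAMPA: 5 mg/mL DMSO stock diluted 200-fold in pH 7.4 universal buffer (25 µg/mL) and placed in donor wells. Filter membrane coated with phosphatidylcholine in dodecane (20 mg/mL); acceptor holds pH 7.4 buffer. Sandwich left 18 h at rt. Donor, acceptor and reference concentrations read by UV. Effective permeability (Pe) calculated; triplicate runs averaged. Verapamil and theophylline run as QC standards.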
Structure (SMILES),IC50 [1],solubility at 18 h [2],logD [6],also measured
O=C(O)Cc1ccc(Cn2c(=O)c3cc(Br)ccc3n(C(c3ccccc3)c3ccccc3)c2=O)cc1,12 µM,–,–,–
Cc1cccc(C)c1CS(=O)(=O)NCCc1c(CCCc2ccc(C(=O)O)cc2)c2cc(Cl)ccc2n1C(c1ccccc1)c1ccccc1,0.014 µM,–,–,–
O=C(O)c1ccc(OC/C=C\Cn2c(=O)c3ccccc3n(C(c3ccccc3)c3ccccc3)c2=O)cc1,25 µM,37 µg/mL,–,–
O=C(O)c1ccc(OC/C=C/Cn2c(=O)n(C(c3ccccc3)c3ccccc3)c(=O)c3cc(Cl)ccc32)cc1,10 µM,–,–,–
O=C(O)c1ccc(OCCn2c(=O)c3ccccc3n(C(c3ccccc3)c3ccccc3)c2=O)cc1,10 µM,–,–,–
O=C(O)c1ccc(OC/C=C/Cn2c(=O)c3ccccc3n(C(c3ccccc3)c3ccccc3)c2=O)cc1,2 µM,51 µg/mL,–,inhibition at 5 µM (MC9 [3]): 61%; inhibition at 5 µM (MC9 [4]): 98%; IC50 (Blood): 12 µM; inhibition at 5 µM (MC9 [5]): -15%
O=C(O)c1ccc(OCCCCCn2c(=O)n(C(c3ccccc3)c3ccccc3)c(=O)c3ccccc32)cc1,30 µM,–,–,–
O=C(O)c1ccc(CCCc2c(CCNS(=O)(=O)Cc3ccc(Cl)c(Cl)c3)n(C(c3ccccc3)c3ccccc3)c3ccc(Cl)cc23)cc1 [EFIPLADIB],0.04 µM,–,–,–
O=C(O)c1ccc(OC/C=C/Cn2c(=O)n(C(c3ccccc3)c3ccccc3)c(=O)c3ccc(Oc4ccccc4)cc32)cc1,1.6 µM,15 µg/mL,4.8,–
O=C(O)c1ccc(OC/C=C/Cn2c(=O)n(C(c3ccccc3)c3ccccc3)c(=O)c3ccc(F)cc32)cc1,1.4 µM,–,2.9,inhibition at 5 µM (MC9 [3]): 83%; inhibition at 5 µM (MC9 [4]): 99%; IC50 (Blood): 6 µM; inhibition at 5 µM (MC9 [5]): -27%
CS(=O)(=O)c1ccc2c(=O)n(C(c3ccccc3)c3ccccc3)c(=O)n(C/C=C/COc3ccc(C(=O)O)cc3)c2c1,15 µM,> 100 µg/mL,1.4,Papp [7]: 0.3 ×10⁻⁶ cm/s
O=C(O)c1ccc(OC/C=C/Cn2c(=O)n(C(c3ccccc3)c3ccccc3)c(=O)c3cc(Br)ccc32)cc1,9 µM,–,–,–
Cc1ccc2c(=O)n(C(c3ccccc3)c3ccccc3)c(=O)n(C/C=C/COc3ccc(C(=O)O)cc3)c2c1,2.8 µM,40 µg/mL,3.2,Papp [7]: 2 ×10⁻⁶ cm/s
O=C(O)c1ccc(Cn2c(=O)c3cc(Cl)ccc3n(C(c3ccccc3)c3ccccc3)c2=O)cc1,90 µM,–,–,–
O=C(O)COc1ccc(Cn2c(=O)n(C(c3ccccc3)c3ccccc3)c(=O)c3ccccc32)cc1,360 µM,–,–,–
O=C(O)c1ccc(OCCn2c(=O)c3ccccc3n(Cc3ccccc3)c2=O)cc1,> 100 µM,–,–,–
O=C(O)c1ccc(OC/C=C\Cn2c(=O)n(C(c3ccccc3)c3ccccc3)c(=O)c3ccccc32)cc1,44 µM,–,–,–
O=C(O)Cc1coc(-c2ccc(Cn3c(=O)n(C(c4ccccc4)c4ccccc4)c(=O)c4ccccc43)cc2)n1,140 µM,–,–,–
O=C(O)c1ccc(OC/C=C/Cn2c(=O)n(C(c3ccccc3)c3ccccc3)c(=O)c3ccc(N4CCOCC4)cc32)cc1,2.2 µM,48 µg/mL,2.5,Papp [7]: 1 ×10⁻⁶ cm/s
O=C(O)c1ccc(OC/C=C/Cn2c(=O)n(C(c3ccccc3)c3ccccc3)c(=O)c3ccc(Sc4ccccc4)cc32)cc1,2.1 µM,–,4.8,–
COC(=O)C1CCN(c2ccc3c(=O)n(C(c4ccccc4)c4ccccc4)c(=O)n(C/C=C/COc4ccc(C(=O)O)cc4)c3c2)CC1,1.8 µM,30 µg/mL,3.3,Papp [7]: 1 ×10⁻⁶ cm/s
O=C(O)c1ccc(Cn2c(=O)c3ccc(Cl)cc3n(C(c3ccccc3)c3ccccc3)c2=O)cc1,80 µM,–,–,–
O=C(O)c1ccc(OCCCCCCCn2c(=O)n(C(c3ccccc3)c3ccccc3)c(=O)c3ccccc32)cc1,71 µM,–,–,–
Nc1ccc2c(=O)n(C(c3ccccc3)c3ccccc3)c(=O)n(C/C=C/COc3ccc(C(=O)O)cc3)c2c1,9 µM,> 100 µg/mL,1.7,Papp [7]: 0.4 ×10⁻⁶ cm/s
CSc1ccc2c(=O)n(C(c3ccccc3)c3ccccc3)c(=O)n(C/C=C/COc3ccc(C(=O)O)cc3)c2c1,2 µM,26 µg/mL,3.2,Papp [7]: 4.5 ×10⁻⁶ cm/s

Structure (SMILES),IC50 [1],solubility at 18 h [2],logD [6],also measured
O=C(O)c1ccc(OC/C=C\Cn2c(=O)n(C(c3ccccc3)c3ccccc3)c(=O)c3cc(Cl)ccc32)cc1,40 µM,–,–,–
O=C(O)c1ccc(OC/C=C/Cn2c(=O)n(C(c3ccccc3)c3ccccc3)c(=O)c3ccc([N+](=O)[O-])cc32)cc1,1 µM,34 µg/mL,2.4,inhibition at 5 µM (MC9 [3]): 30%; inhibition at 5 µM (MC9 [4]): 97%; IC50 (Blood): 13 µM; inhibition at 5 µM (MC9 [5]): -12%; Papp [7]: 2.6 ×10⁻⁶ cm/s
O=C(O)Cc1ccc(Cn2c(=O)n(C(c3ccccc3)c3ccccc3)c(=O)c3ccccc32)cc1,260 µM,–,–,–
O=C(O)c1ccc(OC/C=C/Cn2c(=O)c3cc(F)ccc3n(C(c3ccccc3)c3ccccc3)c2=O)cc1,5.6 µM,42 µg/mL,–,–
O=C(O)c1ccc(OC/C=C\Cn2c(=O)n(C(c3ccccc3)c3ccccc3)c(=O)c3ccc(Cl)cc32)cc1,30 µM,–,–,–
O=C(O)c1ccc(OC/C=C/Cn2c(=O)n(C(c3ccccc3)c3ccccc3)c(=O)c3ccccc32)cc1,3 µM,–,–,inhibition at 5 µM (MC9 [3]): 52%; inhibition at 5 µM (MC9 [4]): 97%; IC50 (Blood): 14 µM
O=C(O)c1ccc(OC/C=C\Cn2c(=O)n(C(c3ccccc3)c3ccccc3)c(=O)c3cc(Br)ccc32)cc1,30 µM,–,–,–
O=C(O)c1ccc(OC/C=C\Cn2c(=O)c3ccc(Cl)cc3n(C(c3ccccc3)c3ccccc3)c2=O)cc1,60 µM,51 µg/mL,–,–
O=C(O)c1ccc(OC/C=C/Cn2c(=O)n(C(c3ccccc3)c3ccccc3)c(=O)c3cc(F)ccc32)cc1,6 µM,–,–,–
O=C(O)c1ccc(OCCn2c(=O)c3ccc(Cl)cc3n(C(c3ccccc3)c3ccccc3)c2=O)cc1,4 µM,–,3.3,inhibition at 5 µM (MC9 [3]): 61%; inhibition at 5 µM (MC9 [4]): 93%; inhibition at 5 µM (MC9 [5]): 0%
O=C(O)c1ccc(OC/C=C/Cn2c(=O)c3ccc(Cl)cc3n(C(c3ccccc3)c3ccccc3)c2=O)cc1,4.5 µM,28 µg/mL,–,–
O=C(O)CCCOc1ccc(Cn2c(=O)n(C(c3ccccc3)c3ccccc3)c(=O)c3ccccc32)cc1,40 µM,–,–,–
O=C(O)C1CC1Cn1c(=O)c2cc(Br)ccc2n(C(c2ccccc2)c2ccccc2)c1=O (stereo unspecified),120 µM,–,–,–
O=C(O)c1ccc(OCCCn2c(=O)n(C(c3ccccc3)c3ccccc3)c(=O)c3ccccc32)cc1,50 µM,–,–,–
O=C(O)c1cccc(OC/C=C/Cn2c(=O)n(C(c3ccccc3)c3ccccc3)c(=O)c3ccc(Cl)cc32)c1,100 µM,–,–,–
O=C(O)c1ccc(OCCCCCCn2c(=O)n(C(c3ccccc3)c3ccccc3)c(=O)c3ccccc32)cc1,47 µM,–,–,–
O=C(O)c1ccc(OCCCCn2c(=O)n(C(c3ccccc3)c3ccccc3)c(=O)c3ccc(Cl)cc32)cc1,2.5 µM,–,–,–
O=C(O)c1ccc(OC/C=C\Cn2c(=O)n(C(c3ccccc3)c3ccccc3)c(=O)c3cc(F)ccc32)cc1,40 µM,–,–,–
Cc1c(CCOc2ccc(C(=O)O)cc2)c2cc(Cl)ccc2n1C(c1ccccc1)c1ccccc1,3 µM,–,6.1,inhibition at 5 µM (MC9 [3]): 81%; inhibition at 5 µM (MC9 [4]): 96%; inhibition at 5 µM (MC9 [5]): -8%
COc1ccc2c(=O)n(C(c3ccccc3)c3ccccc3)c(=O)n(C/C=C/COc3ccc(C(=O)O)cc3)c2c1,3 µM,40 µg/mL,2.8,inhibition at 5 µM (MC9 [3]): 74%; inhibition at 5 µM (MC9 [4]): 99%; IC50 (Blood): 9 µM; inhibition at 5 µM (MC9 [5]): -98%; Papp [7]: 1.8 ×10⁻⁶ cm/s
O=C(O)c1ccc(OC/C=C/Cn2c(=O)n(C(c3ccccc3)c3ccccc3)c(=O)c3ccc(-n4cncn4)cc32)cc1,1.1 µM,> 100 µg/mL,1.4,inhibition at 5 µM (MC9 [3]): 102%; inhibition at 5 µM (MC9 [4]): 100%; IC50 (Blood): 11 µM; inhibition at 5 µM (MC9 [5]): -28%; Papp [7]: 1.6 ×10⁻⁶ cm/s
O=C(O)c1ccc(OCCn2c(=O)n(C(c3ccccc3)c3ccccc3)c(=O)c3ccc(Cl)cc32)cc1,10 µM,–,–,–
O=C(O)c1ccc(OC/C=C/Cn2c(=O)n(C(c3ccccc3)c3ccccc3)c(=O)c3ccc(N4CCSCC4)cc32)cc1,2.4 µM,–,3.6,–
O=C(O)c1ccc(OC/C=C/Cn2c(=O)n(C(c3ccccc3)c3ccccc3)c(=O)c3ccc(Cl)cc32)cc1,1 µM,–,–,inhibition at 5 µM (MC9 [3]): 99%; inhibition at 5 µM (MC9 [4]): 98%; IC50 (Blood): 11 µM; inhibition at 5 µM (MC9 [5]): -45%
